# Reference: ChEMBL document CHEMBL1124598, “Benzofuro[2,3-c]pyridin-6-ols: synthesis, affinity for opioid-receptor subtypes, and antinociceptive activity” (J Med Chem, 1989)
# Test system: Mus musculus
# Assay: Analgesic activity 30 min after subcutaneous administration in mouse by using PQW test
# Format: functional
# Conditions: sc, 0.5 h
# How it was run: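 Male CF-1 mice (18-23 g), ten per dose; compound given sc, then 30 min later phenylquinone 3.75 mg/kg in 5% aqueous ethanol ip. Mice observed 10 min in free-moving cages for abdominal stretching. ED50 determined with 95% confidence limits.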
row,Structure (SMILES),ED50 [µmol/kg]
1,CC[C@@]12CCN(CCc3ccccc3)C[C@@H]1Oc1ccc(O)cc12,0.00037
2,CC[C@@]12CCN(Cc3ccco3)C[C@@H]1Oc1ccc(O)cc12,0.0908
3,CC[C@@]12CCN(CC3CCCC3)C[C@@H]1Oc1ccc(O)cc12,0.0521
4,CC[C@@]12CCN(Cc3ccoc3)C[C@@H]1Oc1ccc(O)cc12,0.0512
5,CCCN1CC[C@@]2(CC)c3cc(O)ccc3O[C@H]2C1,0.0051
6,CC[C@@]12CCN(C)C[C@@H]1Oc1ccc(O)cc12,0.005
7,CC[C@@]12CCN(CC3CCC3)C[C@@H]1Oc1ccc(O)cc12,0.00145
8,CC[C@@]12CCN(CC3CC3)C[C@@H]1Oc1ccc(O)cc12,0.00119
9,CC[C@@]12CCN(CC3CCCO3)C[C@@H]1Oc1ccc(O)cc12 (some centres undefined),0.005
